In ChEMBL document CHEMBL1255381, “Golgicide A reveals essential roles for GBF1 in Golgi assembly and function” (Nat Chem Biol, 2009):
The source made the active and inactive calls. The rule behind the calls is not given here.

Assays:
Vero [1] = test: Induction of depolymerization of actin microfilaments in african green monkey Vero cells at 25 uM after 30 mins by immunofluorescence method; type: functional, cell-based; conditions: Chlorocebus sabaeus
Vero [2] = test: Effect on disruption of microtubules in african green monkey Vero cells at 5 ug/ml after 30 mins by immunofluorescence method; type: functional, cell-based; conditions: Chlorocebus sabaeus
Summary of the method: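 They were then fixed and immunostained for microtubules, and microtubule morphology was judged by immunofluorescence microscopy against DMSO-treated cells.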

Q: `C=C1[C@@H](C)[C@H]2[C@H](Cc3ccccc3)NC(=O)[C@]23OC(=O)/C=C/[C@H](O)CCC[C@@H](C)C/C=C/[C@H]3[C@@H]1O` was tested. Which Activity (Vero [1]) did it give?
A: Active

Q: With `COC(=O)Nc1nc2cc(C(=O)c3cccs3)ccc2[nH]1` as the compound, how does the Activity (Vero [2]) read?
A: Active
